In general, IC50 refers to the point on the concentration scale where inhibition reaches its midpoint. Read a low IC50 as greater potency in that assay. The inhibition is the percentage by which the read-out fell short of the control. The low end stands for little suppression, the high end for strong suppression.

For assay [1], the species on record is Rattus norvegicus. The assay can be described thus: Antidiabetic activity in albino rat diabetic model assessed as plasma glucose level measured after 7 hrs (reference value: 280 +/- 6.51 mg/dl). Format: functional.
Assay [2] in a line: Inhibition of calf ALR2. The arrangement: species or system Bos taurus. The method, boiled down: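 Partially purified ALR2 extracted from calf eye. D,L-glyceraldehyde was the substrate with NADPH as cofactor, and sulindac served as reference. IC50 values are given ± SEM from n = 3. Kinetics were also run with inhibitor at 20 µM, varying substrate or NADPH for Km and inhibition type.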

Assay [3] is filed under the species Rattus norvegicus. The assay can be described thus: Antidiabetic activity in albino rat diabetic model assessed as plasma glucose level measured after 2 hrs (reference value: 251 +/- 2.91 mg/dl). Format: functional.
For assay [4], the species on record is Rattus norvegicus. The assay can be described thus: Antidiabetic activity in albino rat diabetic model assessed as plasma glucose level measured after 5 hrs (reference value: 275 +/- 3.53 mg/dl). Format: functional.
The species entered for assay [5] is Rattus norvegicus. The assay can be described thus: Antidiabetic activity in albino rat diabetic model assessed as plasma glucose level measured after 3 hrs (reference value: 263 +/- 10.67 mg/dl). Format: functional.
The species entered for assay [6] is Rattus norvegicus. In words: Antidiabetic activity in albino rat diabetic model assessed as plasma glucose level measured after 4 hrs (reference value: 291 +/- 6.40 mg/dl). Format: functional.
The species entered for assay [7] is Rattus norvegicus. The assay can be described thus: Antidiabetic activity in albino rat diabetic model assessed as plasma glucose level measured after 1 hr (reference value: 274 +/- 4.73 mg/dl). Format: functional.
For assay [8], the species on record is Rattus norvegicus. In words: Antidiabetic activity in albino rat diabetic model assessed as plasma glucose level measured after 6 hrs (reference value: 285 +/- 8.66 mg/dl). Format: functional.
The nature of assay [9]: Inhibition of calf ALR1. Further details: species or system Bos taurus. The method, boiled down:
(§1)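 ALR1 (aldehyde reductase) partially purified from calf kidney. Values are IC50 ± SEM in µM, or percent inhibition at 0.6 mM. Valproic acid served as positive control to validate the assay.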

A further assay is filed under the species Bos taurus. In words: Inhibition of calf ALR1 at 0.6 mM. The method, boiled down: as §1

Take `O=C1NC2(CC3CCC2C3)C(=O)N1S(=O)(=O)c1ccc(Cl)cc1` (stereo unspecified): the Activity was determined as 128 mg/dL in the assay filed under Rattus norvegicus [1]; 287 mg/dL in the assay listed under Rattus norvegicus [3]; 215 mg/dL in the assay filed under Rattus norvegicus [4]; 283 mg/dL in the assay listed under Rattus norvegicus [5]; 280 mg/dL in the assay listed under Rattus norvegicus [6]; 392 mg/dL in the assay filed under Rattus norvegicus [7]. In addition, in the assay listed under Rattus norvegicus [8], the Activity worked out at 143 mg/dL. Moreover, the half-inhibitory concentration (IC50) was found to be 5.59 µM in [2] and 61.1 µM in [9].
In the case of `O=C1c2ccccc2C(=O)c2cc(S(=O)(=O)N3C(=O)NC4(CC5CCC4C5)C3=O)ccc21` (stereo unspecified), the Activity was found to be 86 mg/dL in the assay listed under Rattus norvegicus [1]; 399 mg/dL in the assay listed under Rattus norvegicus [3]; 187 mg/dL in the assay listed under Rattus norvegicus [4]; 338 mg/dL in the assay listed under Rattus norvegicus [5]; 281 mg/dL in the assay filed under Rattus norvegicus [6]; 460 mg/dL in the assay filed under Rattus norvegicus [7]. Moreover, the Activity in the assay filed under Rattus norvegicus [8] was 99 mg/dL. The same compound showed an IC50 in [2] of 4.5 µM. The inhibition in the assay listed under Bos taurus is 41.6%.
On to `O=C1NC2(CC3CCC2C3)C(=O)N1S(=O)(=O)c1ccc([N+](=O)[O-])cc1` (stereo unspecified), for which the Activity was 542 mg/dL in the assay filed under Rattus norvegicus [1]; 429 mg/dL in the assay listed under Rattus norvegicus [3]; 349 mg/dL in the assay listed under Rattus norvegicus [4]; 482 mg/dL in the assay filed under Rattus norvegicus [5]; 421 mg/dL in the assay filed under Rattus norvegicus [6]; 399 mg/dL in the assay filed under Rattus norvegicus [7]. The Activity in the assay filed under Rattus norvegicus [8] amounted to 502 mg/dL. The IC50 in assay [2] worked out at 13.1 µM; in [9], 44.8 µM.
As for `Cc1ccc(S(=O)(=O)N2C(=O)NC3(CC4CCC3C4)C2=O)cc1` (stereo unspecified), the Activity in the assay listed under Rattus norvegicus [1] was found to be 114 mg/dL; in the assay filed under Rattus norvegicus [3], 421 mg/dL; in the assay filed under Rattus norvegicus [4], 163 mg/dL; in the assay listed under Rattus norvegicus [5], 305 mg/dL; in the assay listed under Rattus norvegicus [6], 225 mg/dL; in the assay listed under Rattus norvegicus [7], 506 mg/dL. In addition, the Activity in the assay listed under Rattus norvegicus [8] worked out at 128 mg/dL. The IC50 in [2] came to 1.8 µM; in assay [9], 117 µM.
Regarding `O=C1NC2(CC3CCC2C3)C(=O)N1S(=O)(=O)c1ccc2ccccc2c1` (stereo unspecified), the Activity in the assay listed under Rattus norvegicus [1] is 430 mg/dL; in the assay listed under Rattus norvegicus [3] it was 389 mg/dL; in the assay listed under Rattus norvegicus [4] it was 401 mg/dL; in the assay listed under Rattus norvegicus [5] it was 393 mg/dL; in the assay filed under Rattus norvegicus [6] it was 471 mg/dL; in the assay listed under Rattus norvegicus [7], 210 mg/dL. Besides, the Activity in the assay filed under Rattus norvegicus [8] turned out to be 414 mg/dL. The IC50 in assay [2] is 3.8 µM. In the assay listed under Bos taurus, this compound came in with an inhibition of 36.8%.
In turn, `CC1=C(CC(=O)O)c2cc(F)ccc2/C1=C\c1ccc([S+](C)[O-])cc1` (stereo unspecified) [SULINDAC] yielded an IC50 in assay [2] of 0.293 µM.
For the compound `COc1ccc(S(=O)(=O)N2C(=O)NC3(CC4CCC3C4)C2=O)cc1` (stereo unspecified), the Activity in the assay filed under Rattus norvegicus [1] is 620 mg/dL; in the assay filed under Rattus norvegicus [3] it was 353 mg/dL; in the assay filed under Rattus norvegicus [4] it was 565 mg/dL; in the assay filed under Rattus norvegicus [5], 544 mg/dL; in the assay filed under Rattus norvegicus [6], 570 mg/dL; in the assay listed under Rattus norvegicus [7], 413 mg/dL. The Activity in the assay listed under Rattus norvegicus [8] is 600 mg/dL. The values for the IC50 in [2] and in [9] were 4.4 µM and 40.2 µM, respectively.
As for `COc1ccc(Cl)cc1C(=O)NCCc1ccc(S(=O)(=O)NC(=O)NC2CCCCC2)cc1` [GLYBURIDE], the Activity in the assay listed under Rattus norvegicus [1] worked out at 150 mg/dL; in the assay listed under Rattus norvegicus [3], 289 mg/dL; in the assay filed under Rattus norvegicus [4], 220 mg/dL; in the assay listed under Rattus norvegicus [5], 250 mg/dL; in the assay listed under Rattus norvegicus [6], 239 mg/dL; in the assay listed under Rattus norvegicus [7], 350 mg/dL. The Activity in the assay filed under Rattus norvegicus [8] came out at 170 mg/dL.
As to `O=C1NC2(CC3CCC2C3)C(=O)N1S(=O)(=O)c1ccc(Br)cc1` (stereo unspecified), the Activity in the assay filed under Rattus norvegicus [1] was 245 mg/dL; in the assay filed under Rattus norvegicus [3], 273 mg/dL; in the assay listed under Rattus norvegicus [4], 352 mg/dL; in the assay filed under Rattus norvegicus [5], 357 mg/dL; in the assay filed under Rattus norvegicus [6], 353 mg/dL; in the assay listed under Rattus norvegicus [7], 289 mg/dL. Also, the Activity in the assay filed under Rattus norvegicus [8] was 337 mg/dL. This compound also registered an IC50 in [2] of 15.4 µM. In the assay listed under Bos taurus, this compound yielded an inhibition of 43.2%.
